Data reported in ChEMBL document CHEMBL2203196, “Synthesis, antiproliferative and apoptotic activities of N-(6(4)-indazolyl)-benzenesulfonamide derivatives as potential anticancer agents” (Eur J Med Chem, 2012).
Calls of active or inactive are those of the source. The calls are words filed in the database; no cut-off is given here.

What follows are compounds tested on A549 (assay: Induction of apoptosis in human A549 cells assessed as change in nuclear morphology at > 200 uM after 3 days by DAPI staining-based fluorescence microscopy relative to control). Settings: not given.
Type: functional
Method in brief: (§1)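 Cells plated at 5000–10000/well, left 6–8 h, then treated at MTT-derived IC₅₀ or IC₉₀; washed in cold PBS, fixed in 70% ethanol at 4 °C, stained with DAPI just before microscopy; percent apoptotic segmented nuclei scored against untreated controls; mean ± SD of 4–6 data.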
`Cc1ccc(S(=O)(=O)Nc2cccc3c2cnn3C)cc1` showed an Activity of 41.2%.
For `CCOc1ccc(NS(=O)(=O)c2ccc(C)cc2)c2cn(C)nc12`, the Activity was 54.3%.
Compound `C=CCn1cc2ccc(NS(=O)(=O)c3ccc(C)cc3)cc2n1` has an Activity of 29.2%.

What follows are compounds tested on P388 (assay: Induction of apoptosis in mouse P388 cells assessed as change in nuclear morphology at 0.97 to 957 uM after 3 days by DAPI staining-based fluorescence microscopy relative to control). Settings: not given.
Type: functional
Method in brief: as §1
For `Cc1ccc(S(=O)(=O)Nc2cccc3c2cnn3C)cc1`, the Activity was 91.3%.
`CCOc1ccc(NS(=O)(=O)c2ccc(C)cc2)c2cn(C)nc12` was tested, and the Activity was 94.3%.
Compound `C=CCn1cc2ccc(NS(=O)(=O)c3ccc(C)cc3)cc2n1` has an Activity of 68.7%.

These compounds were tested on A549 (assay: Cytotoxicity against human A549 cells after 72 hrs by MTT assay). Settings: A549, 72 h.
Type: functional, cell-based
Method in brief: (§2)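 Cells plated at 900–1800/well for exponential growth, centrifuged 275 g 2 min, left 6–8 h, then exposed 72 h to at least 5 concentrations (1:10 serial dilutions) in duplicate; MTT read-out; IC₅₀ from single concentration–response curves; mean ± SD of 3–9 experiments.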
For `Cc1ccc(S(=O)(=O)Nc2cccc3c2cnn3C)cc1`, the IC50 was 6.88 µM.
Compound `CCOc1ccc(NS(=O)(=O)c2ccc(C)cc2)c2cn(C)nc12` has an IC50 of 14.4 µM.
`C=CCn1cc2ccc(NS(=O)(=O)c3ccc(C)cc3)cc2n1` showed an IC50 of 11.9 µM.

The compounds below were run on P388 (assay: Induction of apoptosis in mouse P388 cells assessed as change in nuclear morphology at IC50 after 3 days by DAPI staining-based fluorescence microscopy relative to control). Settings: not given.
Type: functional
Method in brief: as §1
`Cc1ccc(S(=O)(=O)Nc2cccc3c2cnn3C)cc1` gave an Activity of 37.3%.
`CCOc1ccc(NS(=O)(=O)c2ccc(C)cc2)c2cn(C)nc12` was tested, and the Activity was 10.3%.
Compound `C=CCn1cc2ccc(NS(=O)(=O)c3ccc(C)cc3)cc2n1` has an Activity of 30%.

These compounds were tested on A2780 (assay: Cell cycle arrest in human A2780 cells assessed as accumulation at S phase at 6.8 to 102.3 uM after 72 hrs by propidium iodide staining-based FACS flow cytometry (reference value: 25.9 +/- 4.7 %)). Settings: not given.
Type: functional
In the case of `Cc1ccc(S(=O)(=O)Nc2cccc3c2cnn3C)cc1`, the Activity is reported as 15%.
`CCOc1ccc(NS(=O)(=O)c2ccc(C)cc2)c2cn(C)nc12` showed an Activity of 13.7%.
`C=CCn1cc2ccc(NS(=O)(=O)c3ccc(C)cc3)cc2n1` was tested, and the Activity was 5.5%.

Each compound was assayed on A2780 (assay: Cell cycle arrest in human A2780 cells assessed as accumulation at G2/M phase at IC50 after 72 hrs by propidium iodide staining-based FACS flow cytometry (reference value: 23.1 +/- 2.5 %)). Settings: not given.
Type: functional
Compound `Cc1ccc(S(=O)(=O)Nc2cccc3c2cnn3C)cc1` has an Activity of 23.7%.
Work on `CCOc1ccc(NS(=O)(=O)c2ccc(C)cc2)c2cn(C)nc12` yielded an Activity of 29.3%.
With `C=CCn1cc2ccc(NS(=O)(=O)c3ccc(C)cc3)cc2n1` the Activity was 24.2%.

What follows are compounds tested on A2780 (assay: Cell cycle arrest in human A2780 cells assessed as cells with > 4n chromosomes at 6.8 to 102.3 uM after 72 hrs by propidium iodide staining-based FACS flow cytometry). Settings: not given.
Type: functional
Compound `Cc1ccc(S(=O)(=O)Nc2cccc3c2cnn3C)cc1` has an Activity of 6.8%.
`CCOc1ccc(NS(=O)(=O)c2ccc(C)cc2)c2cn(C)nc12` gave an Activity of 12%.
Compound `C=CCn1cc2ccc(NS(=O)(=O)c3ccc(C)cc3)cc2n1` has an Activity of 11.1%.

The compounds below were run on A2780 (assay: Cytotoxicity against human A2780 cells after 72 hrs by MTT assay). Settings: A2780, 72 h.
Type: functional, cell-based
Method in brief: as §2
Work on `Cc1ccc(S(=O)(=O)Nc2cccc3c2cnn3C)cc1` yielded an IC50 of 6.62 µM.
`CCOc1ccc(NS(=O)(=O)c2ccc(C)cc2)c2cn(C)nc12` showed an IC50 of 8.34 µM.
For `C=CCn1cc2ccc(NS(=O)(=O)c3ccc(C)cc3)cc2n1`, the IC50 was 4.89 µM.

What follows are compounds tested on A2780 (assay: Upregulation of p53 expression in human A2780 cells at IC50 after 24 hrs by Western blot analysis). Settings: not given.
Type: functional, cell-based
Method in brief: (§3)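 A2780 cells treated at IC₅₀ and harvested at 24, 48, 72 h; lysed 30 min at 4 °C in 1% Triton X-100, 0.15 M NaCl, 10 mM Tris pH 7.4 with protease inhibitors; Bradford protein assay; 50 µg protein resolved on 12% SDS-PAGE, transferred to nitrocellulose, Ponceau S loading check, blocked overnight 2% BSA in TBST at 4 °C, probed for p53 or bax.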
For `Cc1ccc(S(=O)(=O)Nc2cccc3c2cnn3C)cc1`, the Activity was “Active”.
With `C=CCn1cc2ccc(NS(=O)(=O)c3ccc(C)cc3)cc2n1` the Activity was “Active”.

What follows are compounds tested on A2780 (assay: Induction of apoptosis in human A2780 cells assessed as change in nuclear morphology at > 200 uM after 3 days by DAPI staining-based fluorescence microscopy relative to control). Settings: not given.
Type: functional
Method in brief: as §1
`Cc1ccc(S(=O)(=O)Nc2cccc3c2cnn3C)cc1` gave an Activity of 24%.
Compound `CCOc1ccc(NS(=O)(=O)c2ccc(C)cc2)c2cn(C)nc12` has an Activity of 51.5%.
`C=CCn1cc2ccc(NS(=O)(=O)c3ccc(C)cc3)cc2n1` showed an Activity of 66.5%.

Each compound was assayed on A2780 (assay: Upregulation of Bax expression in human A2780 cells at IC50 after 48 hrs by Western blot analysis). Settings: not given.
Type: functional, cell-based
Method in brief: as §3
`Cc1ccc(S(=O)(=O)Nc2cccc3c2cnn3C)cc1` was tested, and the Activity was “inactive”.
`C=CCn1cc2ccc(NS(=O)(=O)c3ccc(C)cc3)cc2n1` was tested, and the Activity was “Active”.

Each compound was assayed on A2780 (assay: Cell cycle arrest in human A2780 cells assessed as accumulation at G0/G1 phase at IC50 after 72 hrs by propidium iodide staining-based FACS flow cytometry (reference value: 51 +/- 6.2 %)). Settings: not given.
Type: functional
`Cc1ccc(S(=O)(=O)Nc2cccc3c2cnn3C)cc1` showed an Activity of 65%.
Compound `CCOc1ccc(NS(=O)(=O)c2ccc(C)cc2)c2cn(C)nc12` has an Activity of 43.5%.
`C=CCn1cc2ccc(NS(=O)(=O)c3ccc(C)cc3)cc2n1` gave an Activity of 66%.

Each compound was assayed on A2780 (assay: Cell cycle arrest in human A2780 cells assessed as accumulation at G2/M phase at 6.8 to 102.3 uM after 72 hrs by propidium iodide staining-based FACS flow cytometry (reference value: 23.1 +/- 2.5 %)). Settings: not given.
Type: functional
Work on `Cc1ccc(S(=O)(=O)Nc2cccc3c2cnn3C)cc1` yielded an Activity of 69.2%.
Work on `CCOc1ccc(NS(=O)(=O)c2ccc(C)cc2)c2cn(C)nc12` yielded an Activity of 64.5%.
With `C=CCn1cc2ccc(NS(=O)(=O)c3ccc(C)cc3)cc2n1` the Activity was 72.7%.

Each compound was assayed on A2780 (assay: Cell cycle arrest in human A2780 cells assessed as accumulation at G0/G1 phase at 6.8 to 102.3 uM after 72 hrs by propidium iodide staining-based FACS flow cytometry (reference value: 51 +/- 6.2 %)). Settings: not given.
Type: functional
With `Cc1ccc(S(=O)(=O)Nc2cccc3c2cnn3C)cc1` the Activity was 9.1%.
With `CCOc1ccc(NS(=O)(=O)c2ccc(C)cc2)c2cn(C)nc12` the Activity was 9.9%.
For `C=CCn1cc2ccc(NS(=O)(=O)c3ccc(C)cc3)cc2n1`, the Activity was 10.8%.

The compounds below were run on A2780 (assay: Cell cycle arrest in human A2780 cells assessed as accumulation at S phase at IC50 after 72 hrs by propidium iodide staining-based FACS flow cytometry (reference value: 25.9 +/- 4.7 %)). Settings: not given.
Type: functional
With `Cc1ccc(S(=O)(=O)Nc2cccc3c2cnn3C)cc1` the Activity was 11.3%.
For `CCOc1ccc(NS(=O)(=O)c2ccc(C)cc2)c2cn(C)nc12`, the Activity was 27.3%.
For `C=CCn1cc2ccc(NS(=O)(=O)c3ccc(C)cc3)cc2n1`, the Activity was 9.8%.

The compounds below were run on A2780 (assay: Induction of apoptosis in human A2780 cells assessed as change in nuclear morphology at IC50 after 3 days by DAPI staining-based fluorescence microscopy relative to control). Settings: not given.
Type: functional
Method in brief: as §1
Compound `Cc1ccc(S(=O)(=O)Nc2cccc3c2cnn3C)cc1` has an Activity of 7.3%.
Compound `CCOc1ccc(NS(=O)(=O)c2ccc(C)cc2)c2cn(C)nc12` has an Activity of 33.5%.
`C=CCn1cc2ccc(NS(=O)(=O)c3ccc(C)cc3)cc2n1` was tested, and the Activity was 19.3%.

Each compound was assayed on A549 (assay: Induction of apoptosis in human A549 cells assessed as change in nuclear morphology at IC50 after 3 days by DAPI staining-based fluorescence microscopy relative to control). Settings: not given.
Type: functional
Method in brief: as §1
Work on `Cc1ccc(S(=O)(=O)Nc2cccc3c2cnn3C)cc1` yielded an Activity of 28%.
In the case of `CCOc1ccc(NS(=O)(=O)c2ccc(C)cc2)c2cn(C)nc12`, the Activity is reported as 22.3%.
With `C=CCn1cc2ccc(NS(=O)(=O)c3ccc(C)cc3)cc2n1` the Activity was 51.2%.

These compounds were tested on P388 (assay: Cytotoxicity against mouse P388 cells after 72 hrs by MTT assay). Settings: P388, 72 h.
Type: functional, cell-based
Method in brief: as §2
`Cc1ccc(S(=O)(=O)Nc2cccc3c2cnn3C)cc1` gave an IC50 of 3.4 µM.
For `CCOc1ccc(NS(=O)(=O)c2ccc(C)cc2)c2cn(C)nc12`, the IC50 was 4.19 µM.
Work on `C=CCn1cc2ccc(NS(=O)(=O)c3ccc(C)cc3)cc2n1` yielded an IC50 of 4.41 µM.
